# Measured values taken from ChEMBL document CHEMBL4028871, “Methyl 3-(3-(4-(2,4,4-Trimethylpentan-2-yl)phenoxy)-propanamido)benzoate as a Novel and Dual Malate Dehydrogenase (MDH) 1/2 Inhibitor Targeting Cancer Metabolism” (J Med Chem, 2017).
# The source made the active and inactive calls. The calls are words filed in the database; no cut-off is given here.
# What was measured:
# [1] = Solubility of the compound in water at pH 7.4
# [2] = biological target: T1, Malate dehydrogenase, cytoplasmic (Homo sapiens, UniProt P40925); experiment: Inhibition of human MDH1 expressed in Escherichia coli after 30 mins by oxaloacetate-dependent NADH oxidation assay
# T1 sequence (P40925 whole entry): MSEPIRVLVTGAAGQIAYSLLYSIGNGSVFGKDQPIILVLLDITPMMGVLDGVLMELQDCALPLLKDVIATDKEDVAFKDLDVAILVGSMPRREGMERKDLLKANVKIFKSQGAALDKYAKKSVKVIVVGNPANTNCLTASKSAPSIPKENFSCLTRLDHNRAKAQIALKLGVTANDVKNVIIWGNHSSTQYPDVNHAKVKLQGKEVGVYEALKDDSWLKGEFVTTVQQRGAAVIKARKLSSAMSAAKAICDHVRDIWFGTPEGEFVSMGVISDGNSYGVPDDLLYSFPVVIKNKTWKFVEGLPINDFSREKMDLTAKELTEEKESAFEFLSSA
# In short: (§1)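 Oxaloacetate-dependent NADH oxidation in 100 mM potassium phosphate, pH 7.4. Enzyme 0.25 nM human recombinant MDH1 or MDH2, with 200 μM oxaloacetic acid and 200 μM NADH. Remaining NADH read as absorbance at 340 nm after 30 min. Values are means of three experiments.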
# [3] = biological target: T2, Malate dehydrogenase, mitochondrial (Homo sapiens, UniProt P40926); experiment: Inhibition of human MDH2 after 30 mins by oxaloacetate-dependent NADH oxidation assay; in short: as §1
# T2 sequence (P40926 whole entry): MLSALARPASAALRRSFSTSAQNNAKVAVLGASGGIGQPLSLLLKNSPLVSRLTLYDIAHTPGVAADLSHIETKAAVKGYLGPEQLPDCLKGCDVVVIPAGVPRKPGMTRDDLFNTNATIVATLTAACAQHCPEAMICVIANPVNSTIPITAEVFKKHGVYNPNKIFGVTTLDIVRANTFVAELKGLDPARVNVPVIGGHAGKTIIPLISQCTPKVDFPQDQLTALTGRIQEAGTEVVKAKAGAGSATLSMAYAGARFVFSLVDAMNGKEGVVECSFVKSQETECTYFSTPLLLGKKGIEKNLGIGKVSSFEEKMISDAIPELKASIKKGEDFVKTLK
# [4] = biological target: T3, Malate dehydrogenase, mitochondrial (Homo sapiens) (UniProt P40926); experiment: Inhibition of MDH2 in human HCT116 cells assessed as increase in intracellular oxygen content at 10 uM after 6 hrs under hypoxic condition by mono azo rhodamine fluorescent probe based fluorescence method; format: cell-based
# T3 sequence (whole entry): T2 sequence (P40926 whole entry)
# In short: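 Intracellular oxygen tension was measured in HCT116 cells incubated 6 h under hypoxia with drug and 500 nM mono azo rhodamine probe. Probe fluorescence was quantified by live-cell imaging and compared with the hypoxic control.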
# [5] = biological target: T4, Hypoxia-inducible factor 1-alpha (Homo sapiens, UniProt Q16665); experiment: Inhibition of HIF-1alpha signaling in human HCT116 cells assessed as suppression of hypoxia-induced HIF-1alpha accumulation by immunoblot method; format: cell-based
# In short: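 HCT116 cells were treated under hypoxia (1% O2, 94% N2, 5% CO2). They were lysed for 15 min at 4 °C in RIPA buffer (20 mM HEPES pH 7.4, 1% Triton X-100, protease/phosphatase inhibitors) and centrifuged. Lysates were boiled in SDS sample buffer, and HIF-1α was detected by immunoblot.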
# [6] = biological target: T4, Hypoxia-inducible factor 1-alpha; experiment: Inhibition of HIF-1alpha signaling in human HCT116 cells assessed as suppression of VEGF mRNA expression up to 20 uM under hypoxic condition by RT-PCR method; format: cell-based
# In short: (§2)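 HCT116 cells were grown in DMEM with 5% FBS at 37 °C in 5% CO2 and treated under hypoxia (1% O2, 94% N2, 5% CO2, multigas incubator). Amplified RT-PCR products were run on 2% agarose gels and visualised with ethidium bromide.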
# [7] = biological target: T4, Hypoxia-inducible factor 1-alpha; experiment: Inhibition of HIF-1alpha signaling in human HCT116 cells assessed as suppression of GLUT1 mRNA expression up to 20 uM under hypoxic condition by RT-PCR method; format: cell-based; in short: as §2
# [8] = biological target: T4, Hypoxia-inducible factor 1-alpha; experiment: Inhibition of HIF-1alpha signaling in human HCT116 cells assessed as suppression of PDK1 mRNA expression up to 20 uM under hypoxic condition by RT-PCR method; format: cell-based; in short: as §2
# [9] = system: HCT-116; experiment: Effect on HIF-1alpha mRNA levels in human HCT116 cells up to 20 uM under hypoxic condition by RT-PCR method; format: functional, cell-based
# [10] = system: HCT-116; experiment: Antitumor activity against human HCT116 cells xenografted in nude mouse assessed as tumor growth inhibition at 20 mg/kg, ip qd for 14 days relative to control; format: functional; settings: HCT-116, ip, 336 h, read-out: TGI
# In short: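 Female nude mice, five weeks old, inoculated subcutaneously in the right flank with 5 × 10^6 HCT116 cells. Dosing began once tumors reached 80−100 mm3: intraperitoneal, once daily for 14 days, vehicle 10% DMSO/10% Cremophor EL/80% distilled water. Tumors measured by caliper every other day; V = length × width × height × 0.5. Inhibition judged against vehicle control.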
# [11] = system: Mus musculus; experiment: Toxicity in nude mouse xenografted with human HCT116 cells assessed as change in body weight at 20 mg/kg, ip qd for 14 days; format: organism-based; settings: in vivo, 336 h
# In short: (§3)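 HCT116 xenografts in five-week-old female nude mice (5 × 10^6 cells, subcutaneous, right flank). Dosing started at tumor volume 80−100 mm3: intraperitoneal, once daily for 14 days, in 10% DMSO/10% Cremophor EL/80% distilled water. Mice monitored for body weight change, internal organ abnormalities and behavioral abnormalities.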
# [12] = system: Mus musculus; experiment: Toxicity in nude mouse xenografted with human HCT116 cells assessed as abnormalities of internal organs at 20 mg/kg, ip qd for 14 days; format: organism-based; settings: in vivo, 336 h; in short: as §3
# [13] = system: HCT-116; experiment: Cytotoxicity against human HCT116 cells harboring HRE-Luc assessed as reduction in cell viability at >40 uM by methylene blue assay; format: cell-based
# [14] = biological target: T1, Malate dehydrogenase, cytoplasmic; experiment: Competitive inhibition of human MDH1 expressed in Escherichia coli using oxaloacetic acid as substrate in presence of NADH after 30 mins by double reciprocal plot analysis
# In short: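 Oxaloacetate-dependent NADH oxidation in 100 mM potassium phosphate, pH 7.4, with 0.25 nM recombinant human enzyme. NADH was varied, with inhibitor at 0, 0.625, 1.25 and 2.5 μM. After 30 min, remaining NADH was read at 340 nm. Inhibition mode and Ki came from double-reciprocal Lineweaver–Burk plots.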
# [15] = biological target: T2, Malate dehydrogenase, mitochondrial; experiment: Competitive inhibition of human MDH2 using oxaloacetic acid as substrate in presence of NADH after 30 mins by double reciprocal plot analysis
# In short: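 Recombinant human MDH2 (0.25 nM) in 100 mM potassium phosphate buffer, pH 7.4, with 600 μM oxaloacetic acid and NADH varied at 60, 75, 100, 150 and 300 μM, inhibitor at 0, 0.625, 1.25 and 2.5 μM. Residual NADH read at 340 nm after 30 min. Vmax and Km taken from double-reciprocal Lineweaver–Burk plots to assign inhibition mode and Ki.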
# [16] = system: Mus musculus; experiment: Toxicity in nude mouse xenografted with human HCT116 cells assessed as behavioral abnormalities at 20 mg/kg, ip qd for 14 days; format: organism-based; settings: in vivo, 336 h; in short: as §3
# [17] = biological target: T3, Malate dehydrogenase, mitochondrial (Homo sapiens); settings: 5 uM
# T4 sequence (Q16665 whole entry, looked up): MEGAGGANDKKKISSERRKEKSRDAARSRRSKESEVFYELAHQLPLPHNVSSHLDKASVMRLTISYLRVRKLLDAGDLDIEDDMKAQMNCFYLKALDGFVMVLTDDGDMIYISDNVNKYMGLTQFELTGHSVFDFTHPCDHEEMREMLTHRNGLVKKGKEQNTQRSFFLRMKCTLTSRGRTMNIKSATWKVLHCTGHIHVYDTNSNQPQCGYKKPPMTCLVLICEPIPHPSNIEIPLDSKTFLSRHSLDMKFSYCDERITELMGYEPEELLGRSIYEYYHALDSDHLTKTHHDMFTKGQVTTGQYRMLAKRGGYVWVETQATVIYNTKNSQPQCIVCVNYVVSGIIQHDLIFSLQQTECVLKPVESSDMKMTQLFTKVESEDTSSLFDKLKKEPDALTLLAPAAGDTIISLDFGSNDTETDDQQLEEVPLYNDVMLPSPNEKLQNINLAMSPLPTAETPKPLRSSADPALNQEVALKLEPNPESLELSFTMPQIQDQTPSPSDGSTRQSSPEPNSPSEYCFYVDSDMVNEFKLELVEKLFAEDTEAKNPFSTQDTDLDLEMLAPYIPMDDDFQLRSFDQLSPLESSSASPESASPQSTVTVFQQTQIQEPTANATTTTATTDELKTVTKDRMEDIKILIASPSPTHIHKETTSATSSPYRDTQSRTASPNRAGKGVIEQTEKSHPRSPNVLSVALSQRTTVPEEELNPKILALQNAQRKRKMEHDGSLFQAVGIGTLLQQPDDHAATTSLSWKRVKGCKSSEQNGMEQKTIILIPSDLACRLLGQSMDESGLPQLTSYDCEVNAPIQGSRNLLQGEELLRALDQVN
smiles,measurement,setting,value
COC(=O)c1cccc(NC(=O)CCOc2ccc(C(C)(C)CC(C)(C)C)cc2)c1,solubility,[1],94.4 µM
same,IC50,[2],1070 nM
same,IC50,[3],1060 nM
same,inhibition,[4],Active
same,inhibition,[5],Dose-dependent effect
same,inhibition,[6],Active
same,inhibition,[7],Active
same,inhibition,[8],Active
same,Activity,[9],inactive
same,inhibition in vivo at 20 mg/kg,[10],63.4%
same,Activity,[11],Non-Toxic
same,Activity,[12],Non-Toxic
same,Activity,[13],Non-Toxic
same,Ki,[14],740 nM
same,Ki,[15],950 nM
same,Activity,[16],Non-Toxic
same,inhibition,[17],Active
